Source: ChEMBL document CHEMBL3864137, “Design, Synthesis, and Pharmacological Evaluation of 2-(2,5-Dimethyl-5,6,7,8-tetrahydroquinolin-8-yl)-N-aryl Propanamides as Novel Smoothened (Smo) Antagonists” (J Med Chem, 2016)
Active and inactive are the calls of the source. The calls are words filed in the database; no cut-off is given here.

Key:
Protein smoothened = Protein smoothened (Mus musculus, UniProt P56726); experiment: Inhibition of Smo-mediated Hh signalling pathway in mouse Shh Light2 cells by Gli-luciferase reporter gene assay; format: cell-based
Protein smoothened, sequence (P56726 whole entry): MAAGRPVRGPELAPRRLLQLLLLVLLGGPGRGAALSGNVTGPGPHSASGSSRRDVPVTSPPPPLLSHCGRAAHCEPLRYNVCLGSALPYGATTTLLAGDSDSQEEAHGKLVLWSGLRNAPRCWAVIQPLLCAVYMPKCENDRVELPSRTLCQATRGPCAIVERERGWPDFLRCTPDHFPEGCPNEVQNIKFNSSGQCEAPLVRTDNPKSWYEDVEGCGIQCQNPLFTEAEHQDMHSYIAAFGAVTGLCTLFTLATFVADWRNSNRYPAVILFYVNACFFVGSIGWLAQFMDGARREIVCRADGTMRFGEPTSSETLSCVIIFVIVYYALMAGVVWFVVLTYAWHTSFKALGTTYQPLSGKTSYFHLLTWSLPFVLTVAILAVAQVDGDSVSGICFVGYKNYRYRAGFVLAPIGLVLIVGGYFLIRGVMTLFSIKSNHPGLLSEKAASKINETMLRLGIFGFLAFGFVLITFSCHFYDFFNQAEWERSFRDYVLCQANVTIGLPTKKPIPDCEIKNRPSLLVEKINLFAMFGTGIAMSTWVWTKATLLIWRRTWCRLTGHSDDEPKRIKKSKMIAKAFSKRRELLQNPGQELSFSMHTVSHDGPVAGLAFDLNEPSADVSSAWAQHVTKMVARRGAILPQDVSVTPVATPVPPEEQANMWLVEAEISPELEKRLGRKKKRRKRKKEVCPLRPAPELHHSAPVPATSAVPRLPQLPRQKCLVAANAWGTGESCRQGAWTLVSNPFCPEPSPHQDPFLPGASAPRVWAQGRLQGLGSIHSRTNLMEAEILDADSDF
Procedure, shortened: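 Light II cells (NIH-3T3 stably carrying a Gli-responsive firefly luciferase reporter plus a Renilla luciferase vector), seeded in 96-well plates and treated. Firefly/Renilla activity in the lysates read by dual luciferase assay on a luminometer. IC50 is the mean ± SD of three separate experiments.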

[1] = target: Protein smoothened (Mus musculus) (UniProt P56726); experiment: Potency index, ratio of vismodegib IC50 to test compound IC50 for Smo-mediated Hh signalling pathway in mouse Shh Light2 cells; format: cell-based
Protein smoothened (Mus musculus), sequence (P56726 whole entry): as above
Procedure, shortened: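 Ratio of reference to test IC50, both taken from the Gli-luc dual luciferase assay in light II cells (NIH-3T3 with stable Gli-firefly reporter and Renilla vector). IC50 values are from three separate experiments.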

[2] = Cytotoxicity against human KB cells; format: toxicity, cell-based
[3] = target: Voltage-gated inwardly rectifying potassium channel KCNH2 (Homo sapiens, UniProt Q12809); experiment: Inhibition of human ERG
Voltage-gated inwardly rectifying potassium channel KCNH2, sequence (Q12809 whole entry): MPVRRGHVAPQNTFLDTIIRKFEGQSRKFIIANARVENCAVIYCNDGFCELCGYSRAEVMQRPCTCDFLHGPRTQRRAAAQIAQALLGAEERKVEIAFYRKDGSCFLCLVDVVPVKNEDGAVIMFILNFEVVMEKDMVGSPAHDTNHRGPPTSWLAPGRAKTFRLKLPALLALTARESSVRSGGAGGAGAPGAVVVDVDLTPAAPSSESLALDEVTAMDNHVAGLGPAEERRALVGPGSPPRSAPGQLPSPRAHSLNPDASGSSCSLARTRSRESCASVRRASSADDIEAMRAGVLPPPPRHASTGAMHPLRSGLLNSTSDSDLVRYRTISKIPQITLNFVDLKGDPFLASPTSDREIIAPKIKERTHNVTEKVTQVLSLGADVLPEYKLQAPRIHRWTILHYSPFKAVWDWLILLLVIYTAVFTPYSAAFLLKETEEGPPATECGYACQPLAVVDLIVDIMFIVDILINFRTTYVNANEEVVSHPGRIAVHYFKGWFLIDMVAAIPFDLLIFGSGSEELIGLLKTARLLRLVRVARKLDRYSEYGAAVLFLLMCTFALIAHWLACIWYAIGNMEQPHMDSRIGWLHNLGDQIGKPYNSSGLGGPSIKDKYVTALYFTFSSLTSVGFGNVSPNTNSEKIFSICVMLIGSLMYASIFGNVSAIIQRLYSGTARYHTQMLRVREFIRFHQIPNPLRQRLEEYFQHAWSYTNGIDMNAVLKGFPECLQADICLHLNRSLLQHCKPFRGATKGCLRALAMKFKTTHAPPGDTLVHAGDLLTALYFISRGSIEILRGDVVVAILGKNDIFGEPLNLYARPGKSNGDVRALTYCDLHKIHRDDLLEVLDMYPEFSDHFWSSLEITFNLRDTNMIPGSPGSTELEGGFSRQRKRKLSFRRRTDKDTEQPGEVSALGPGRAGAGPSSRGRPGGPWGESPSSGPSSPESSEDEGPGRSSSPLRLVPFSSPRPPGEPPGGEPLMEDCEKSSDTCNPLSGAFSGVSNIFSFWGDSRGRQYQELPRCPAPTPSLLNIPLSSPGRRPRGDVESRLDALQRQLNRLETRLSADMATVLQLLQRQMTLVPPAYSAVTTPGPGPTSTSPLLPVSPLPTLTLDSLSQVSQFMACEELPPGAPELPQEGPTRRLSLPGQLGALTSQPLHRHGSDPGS

[4] = target: Protein smoothened (Mus musculus) (UniProt P56726); experiment: Inhibition of Smo-mediated Hh signalling pathway in mouse Shh Light2 cells assessed as suppression of Gli1-mRNA expression at 0.1 uM measured after 36 hrs by RT-qPCR analysis; format: cell-based
[5] = target: Protein smoothened (Homo sapiens) (UniProt Q99835); experiment: Antagonist activity at wild-type Smo (unknown origin) expressed in mouse Shh Light2 cells assessed as suppression of Gli-mRNA expression measured after 36 hrs by dual luciferase reporter gene assay; format: cell-based; conditions: in the assay text read “Gli-luciferase activity” for “Gli-mRNA expression”
Protein smoothened (Homo sapiens), sequence (Q99835 whole entry): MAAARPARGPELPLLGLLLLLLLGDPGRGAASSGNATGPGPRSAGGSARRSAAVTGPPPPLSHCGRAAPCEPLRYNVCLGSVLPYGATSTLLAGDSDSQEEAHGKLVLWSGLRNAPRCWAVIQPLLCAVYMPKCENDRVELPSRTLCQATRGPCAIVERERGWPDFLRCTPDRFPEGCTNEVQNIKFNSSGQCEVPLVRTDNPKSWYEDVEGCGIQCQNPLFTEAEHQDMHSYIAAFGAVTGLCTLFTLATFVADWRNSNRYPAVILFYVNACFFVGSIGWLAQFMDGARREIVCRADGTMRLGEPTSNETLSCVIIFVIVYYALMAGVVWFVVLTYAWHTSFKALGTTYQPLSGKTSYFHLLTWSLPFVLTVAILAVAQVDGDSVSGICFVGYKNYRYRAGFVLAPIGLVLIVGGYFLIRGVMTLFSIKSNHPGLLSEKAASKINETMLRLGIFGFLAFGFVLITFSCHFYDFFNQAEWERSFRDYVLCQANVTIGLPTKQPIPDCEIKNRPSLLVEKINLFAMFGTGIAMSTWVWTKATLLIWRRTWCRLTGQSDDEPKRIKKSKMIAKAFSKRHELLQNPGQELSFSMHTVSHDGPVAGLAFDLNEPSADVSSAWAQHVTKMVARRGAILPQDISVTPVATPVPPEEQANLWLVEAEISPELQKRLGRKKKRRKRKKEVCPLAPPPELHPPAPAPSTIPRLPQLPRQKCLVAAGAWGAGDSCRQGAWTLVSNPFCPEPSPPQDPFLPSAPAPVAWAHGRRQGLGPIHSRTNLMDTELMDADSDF
Procedure, shortened: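 Light II cells transfected with wild-type Smo plasmid to drive Gli-luciferase, exposed to compound for 36 h, then harvested for dual luciferase reporter assay. Mean ± SD.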

[6] = target: Protein smoothened (Homo sapiens) (UniProt Q99835); experiment: Displacement of BODIPY-cyclopamine from human Smo expressed in HEK293 cells at 0.1 uM measured after 10 hrs by DAPI staining based fluorescence microscopic assay; format: cell-based
Procedure, shortened: (§1)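 HEK293 cells on coverslips transfected with hSmo constructs and incubated with BODIPY-cyclopamine plus test drug for 10 h. After PBS wash, paraformaldehyde fixation and Triton X-100 permeabilization, cells were either analysed by FACS or DAPI-mounted for fluorescence microscopy; three experiments.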

[7] = target: Protein smoothened (Homo sapiens) (UniProt Q99835); experiment: Displacement of BODIPY-cyclopamine from human Smo expressed in HEK293 cells at 0.1 uM measured after 10 hrs by FACS analysis; format: cell-based; procedure, shortened: as §1
Medulloblastoma cell = experiment: Antiproliferative activity against mouse medulloblastoma cells isolated from Ptch+/- p53-/- mouse measured after 72 hrs by MTS assay; format: functional
Procedure, shortened: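 Medulloblastoma cells from Ptch+/-;p53-/- allografts in nude mice, minced and collagenase-digested, grown in Neurobasal A with B-27, EGF 20 ng/ml, bFGF 20 ng/ml, nonessential amino acids and N-acetyl cysteine 60 µg/ml. Seeded in 96-well plates, treated 72 h, viability read by MTS; mean ± SD.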

[8] = Induction of apoptosis in mouse medulloblastoma cells isolated from Ptch+/- p53-/- mouse assessed as early apoptotic cells at 10 uM measured after 24 hrs by Annexin V-FITC/propidium iodide staining based flow cytometry (reference value: 0.7%); format: functional, Medulloblastoma cell
[9] = Induction of apoptosis in mouse medulloblastoma cells isolated from Ptch+/- p53-/- mouse assessed as late apoptotic cells at 10 uM measured after 24 hrs by Annexin V-FITC/propidium iodide staining based flow cytometry (reference value: 0.1%); format: functional, Medulloblastoma cell
[10] = target: Protein smoothened (Mus musculus) (UniProt P56726); experiment: Inhibition of Smo in mouse medulloblastoma cells isolated from Ptch+/- p53-/- mouse assessed as decrease in Gli1-mRNA expression at 0.1 uM by qRT-PCR analysis
[11] = Half life in Sprague-Dawley rat at 3 mg/kg, po; format: ADME, organism-based; conditions: in vivo
Procedure, shortened: (§2)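 SD rats; single dose 1.0 mg/kg i.v. or 3.0 mg/kg p.o., vehicle DMSO, Tween 80, normal saline. Plasma concentration–time profiles give CL, Vss, T1/2, Cmax, Tmax, AUC0-∞ and MRT, with oral bioavailability F estimated from p.o. versus i.v. exposure. Values are the average of three runs.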

[12] = Half life in Sprague-Dawley rat at 1 mg/kg, iv; format: ADME, organism-based; conditions: in vivo; procedure, shortened: as §2
[13] = Tmax in Sprague-Dawley rat at 3 mg/kg, po; format: ADME, organism-based; conditions: in vivo; procedure, shortened: as §2
[14] = Cmax in Sprague-Dawley rat at 3 mg/kg, po; format: ADME, organism-based; parameters: dose 3 mg/kg, route oral; conditions: in vivo; procedure, shortened: as §2
[15] = AUClast in Sprague-Dawley rat at 3 mg/kg, po; format: ADME, organism-based; parameters: dose 3 mg/kg, time 0 - last, route oral; conditions: in vivo; procedure, shortened: as §2
[16] = AUClast in Sprague-Dawley rat at 1 mg/kg, iv; format: ADME, organism-based; parameters: dose 1 mg/kg, time 0 - last, route intravenous; conditions: in vivo; procedure, shortened: as §2
[17] = AUC (0 to infinity) in Sprague-Dawley rat at 3 mg/kg, po; format: ADME, organism-based; parameters: dose 3 mg/kg, route oral, time infinity; conditions: in vivo; procedure, shortened: as §2
[18] = AUC (0 to infinity) in Sprague-Dawley rat at 1 mg/kg, iv; format: ADME, organism-based; parameters: dose 1 mg/kg, time infinity, route intravenous; conditions: in vivo; procedure, shortened: as §2
[19] = Clearance in Sprague-Dawley rat at 1 mg/kg, iv; format: ADME, organism-based; conditions: in vivo; procedure, shortened: as §2
[20] = MRT (0 to infinity) in Sprague-Dawley rat at 3 mg/kg, po; format: ADME, organism-based; conditions: in vivo; procedure, shortened: as §2
[21] = MRT (0 to infinity) in Sprague-Dawley rat at 1 mg/kg, iv; format: ADME, organism-based; conditions: in vivo; procedure, shortened: as §2
[22] = Volume of distribution at steady state in Sprague-Dawley rat at 1 mg/kg, iv; format: ADME, organism-based; conditions: in vivo, read-out: Vdss; procedure, shortened: as §2
[23] = In vivo inhibition of Smo-mediated Hh signalling pathway in athymic nude mouse implanted with mouse Ptch+/- p53-/- medulloblastoma cells assessed as suppression of Gli1-mRNA expression at 25 and 50 mg/kg, ip bid for 13 days measured 4 hrs post last dose by RT-qPCR analysis; format: functional, organism-based
Procedure, shortened: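 Nude mice bearing subcutaneous Ptch+/-;p53-/- medulloblastoma allografts dosed i.p. twice daily for 13 days. Tumors collected 4 h after the last dose for Gli1 mRNA measurement; mean ± SD.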

[24] = Oral bioavailability in Sprague-Dawley rat at 3 mg/kg; format: ADME, organism-based; conditions: in vivo; procedure, shortened: as §2
[25] = Antitumor activity against mouse Ptch+/- p53-/- medulloblastoma cells implanted in athymic nude mouse assessed as tumor growth inhibition at 25 mg/kg, ip bid for 13 days relative to control; format: functional; conditions: Medulloblastoma cell, 312 h, read-out: TGI
Procedure, shortened: (§3)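 Primary Ptch+/-;p53-/- medulloblastoma passaged subcutaneously in athymic nude mice as 1 mm3 fragments in the right flank. Dosing began at 100–150 mm3: i.p. 25 or 50 mg/kg twice daily for 13 days. Calipers twice weekly, volume = L×W²/2, TGI from volume change against vehicle. Body weight tracked; tumor mean ± SEM, weight mean ± SD.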

[26] = Antitumor activity against mouse Ptch+/- p53-/- medulloblastoma cells implanted in athymic nude mouse assessed as tumor growth inhibition at 50 mg/kg, ip bid for 13 days relative to control; format: functional; conditions: Medulloblastoma cell, 312 h, read-out: TGI; procedure, shortened: as §3
Mus musculus = experiment: Toxicity in athymic nude mouse implanted with mouse Ptch+/- p53-/- medulloblastoma cells assessed as body weight loss at 25 and 50 mg/kg, ip bid for 13 days; format: organism-based; conditions: in vivo, 312 h; procedure, shortened: as §3

With Cc1ccc2c(n1)[C@H]([C@@H](C)C(=O)Nc1ccc(Cl)c(-c3nc4ccccc4n3C)c1)CC[C@H]2C the IC50 (Protein smoothened) was 0.00953 µM, the Ratio IC50 [1] was 4 to 5 and the IC50 [2] was greater than 20 µM. The IC50 [3] was greater than 15 µM, the inhibition [4] was “Active” and the inhibition [5] was “Dose-dependent effect”. For the same compound, the inhibition [6] was “Active”, the inhibition [7] was “Active” and the Activity (Medulloblastoma cell) was “Dose-dependent effect”. For the same compound, the Activity [8] was 21.7%, the Activity [9] was 4.6% and the inhibition [10] was “Active”. It also gave a half-life [11] of 1.4 h, a half-life [12] of 5.95 h and a Tmax [13] of 0.25 h. For the same compound, the Cmax [14] was 799 ng/mL, the AUC(0-t) [15] was 1460 ng·h/mL and the AUC(0-t) [16] was 1780 ng·h/mL. It also gave an AUC(0-inf) [17] of 1480 ng·h/mL, an AUC(0-inf) [18] of 1840 ng·h/mL and a clearance [19] of 9.31 mL/min/kg. It also gave an MRT inf [20] of 1.53 h, an MRT inf [21] of 3.97 h and a Vd [22] of 2.23 L/kg. For the same compound, the inhibition [23] was “Active”, the bioavailability [24] was 27.4% and the inhibition in vivo at 25 mg/kg [25] was 81.7%. For the same compound, the inhibition in vivo at 50 mg/kg [26] was 91.5% and the Activity (Mus musculus) was “Non-Toxic”.
